Published values from different studies.
Compare with care: the assays were run in different laboratories.
Cell line: MDA-MB-231

With `CCOc1ccc(-c2nc3ccccc3[nH]2)cc1` the IC50 was greater than 100 µM (cell growth or viability, MTT; 48 h).
`CC(C)CCC[C@@H](C)[C@H]1CC[C@H]2[C@@H]3CC=C4C[C@@H](O)CC[C@]4(C)[C@H]3CC[C@]12C` has an IC50 of greater than 30 µM (cell growth or viability, resazurin; 72 h).
`CC(=O)O[C@@]12CO[C@@H]1C[C@H](O)[C@@]1(C)C(=O)[C@H](O)C3=C(C)[C@@H](OC(=O)[C@H](O)[C@@H](NC(=O)OC(C)(C)C)c4ccccc4)C[C@@](O)([C@@H](OC(=O)c4ccccc4)[C@H]21)C3(C)C` gave an IC50 of 0.02 µM (cell growth or viability, resazurin; 72 h).
The IC50 of `COc1cccc2c1C(=O)c1c(O)c3c(c(O)c1C2=O)C[C@@](O)(C(=O)CO)C[C@@H]3O[C@H]1C[C@H](N)[C@H](O)[C@H](C)O1` is reported as 0.383 µM (cell growth or viability, resazurin; 72 h).
The IC50 of `O=Cc1ccc(-c2ccc3ncnc(Nc4cccc(C(F)(F)F)c4)c3c2)cc1` is reported as 8.67 µM (cell growth or viability, MTT; 24 h).
The IC50 of `C=CC1=C(C)c2cc3[nH]c(cc4nc(cc5[nH]c(cc1n2)c(C)c5CCC(=O)O)C(CCC(=O)O)=C4C)c(C)c3C=C` is reported as greater than 100 µM (cell growth or viability; 4 h, dark).
`C[C@H]1O[C@@H](n2cc(F)c(=O)[nH]c2=O)[C@H](O)[C@@H]1O` has an IC50 of greater than 50 µM (cell growth or viability, CCK-8; 48 h).
For `Clc1ccc(-c2nc3ccccc3[nH]2)cc1Cl`, the IC50 was 9.83 µM (cell growth or viability, MTT; 48 h).
The IC50 of `CCc1ccc(N2NC(=O)/C(=C/c3ccc(-c4ccc(S(=O)(=O)Nc5nccs5)cc4)o3)C2=O)cc1` is reported as 65.2 µM (cell growth or viability, MTT; 48 h).
`FC(F)(F)c1cccc(Nc2ncnc3ccc(-c4ccsc4)cc23)c1` gave an IC50 of 2.96 µM (cell growth or viability, MTT; 24 h).
The IC50 of `COc1cc(OC)cc([C@H]2C[C@@H](C)OC(=O)c3cc4ccccn4c32)c1` (racemic) is reported as 20.5 µM (cell growth or viability, resazurin; 72 h).
`CC(=O)O[C@H]1C(=O)[C@@]2(C)[C@H]([C@H](OC(=O)c3ccccc3)[C@]3(O)C[C@H](OC(=O)[C@H](O)[C@@H](NC(=O)c4ccccc4)c4ccccc4)C(C)=C1C3(C)C)[C@]1(OC(C)=O)CO[C@@H]1C[C@@H]2O` gave an IC50 of 1.38 µM (cell growth or viability, MTT; 48 h).
`Cc1nc(Nc2ncc(C(=O)Nc3c(C)cccc3Cl)s2)cc(N2CCN(CCO)CC2)n1` has an IC50 of 19.4 µM (cell growth or viability, MTT; 48 h).
`CC(=O)O[C@H]1C(=O)[C@@]2(C)[C@H]([C@H](OC(=O)c3ccccc3)[C@]3(O)C[C@H](OC(=O)[C@H](O)[C@@H](NC(=O)c4ccccc4)c4ccccc4)C(C)=C1C3(C)C)[C@]1(OC(C)=O)CO[C@@H]1C[C@@H]2O` has an IC50 of 0.006 µM (cell growth or viability, ATP luminescence; 72 h).
`CCn1c(-c2nnc(NC(=O)c3cc4c([nH]c5ccccc54)c(-c4cc(OC)c(OC)c(OC)c4)n3)s2)cc2ccccc21` has an IC50 of 8.66 µM (cell growth or viability, MTT; 72 h).
`Cc1ccc2nc(-c3ccc(Cl)cc3)n(Cc3ccccc3)c2c1` gave an IC50 of 2.39 µM (cell growth or viability, MTT).
For `O=C(CSc1nc2ccc(N=Cc3ccc(Sc4nnnn4-c4ccccc4)o3)cc2s1)N1CCOCC1`, the IC50 was 21 µM (cell growth or viability, MTT; 48 h).
`COc1ccc(-c2ccc3ncnc(Nc4cccc(C(F)(F)F)c4)c3c2)cc1` gave an IC50 of 6.39 µM (cell growth or viability, MTT; 24 h).
With `Fc1ccc(-c2nc3ccccc3n2Cc2ccccc2)cc1` the IC50 was 34.6 µM (cell growth or viability, MTT).
With `COc1cc([C@H]2C[C@@H](C)OC(=O)c3cc4ccccn4c32)cc(OC)c1OC` (racemic) the IC50 was greater than 100 µM (cell growth or viability, resazurin; 72 h).
With `CC(=O)Nc1nc(C)c(-c2csc(Nc3ccccc3)n2)s1` the IC50 was 12.2 µM (cell growth or viability, MTT; 48 h).
`C[C@@H]1C[C@H](c2cccc(Cl)c2)c2c(cc3ccccn23)C(=O)O1` (racemic) has an IC50 of 36 µM (cell growth or viability, resazurin; 72 h).
`CN(C)c1ccc(-c2nc3ccccc3[nH]2)cc1` has an IC50 of 29.1 µM (cell growth or viability, MTT; 48 h).
For `CC(C)[C@H](N)c1nc2cc(-c3ccncc3F)sc2c(=O)[nH]1`, the IC50 was 1.19 µM (cell growth or viability, MTT).
`COc1cccc2c1C(=O)c1c(O)c3c(c(O)c1C2=O)C[C@@](O)(C(=O)CO)C[C@@H]3O[C@H]1C[C@H](N)[C@H](O)[C@H](C)O1` gave an IC50 of 1.48 µM (cell growth or viability, MTT; 72 h).
`C[C@@H]1C[C@@H](c2cccc(F)c2)c2c(cc3ccccn23)C(=O)O1` (racemic) has an IC50 of 52.9 µM (cell growth or viability, resazurin; 72 h).
With `COc1cc(-c2nc(C(=O)Nc3nnc(-c4cc5ccccc5n4C)s3)cc3c2[nH]c2ccccc23)cc(OC)c1OC` the IC50 was 7.23 µM (cell growth or viability, MTT; 72 h).
For `COc1ccc(-c2nc3ccccc3[nH]2)cc1OC`, the IC50 was 50.1 µM (cell growth or viability, MTT; 48 h).
For `COc1nc(SC)nc(OC)c1C(=O)/C=C/[c-]1cccc1.[Fe+2].c1cc[cH-]c1`, the IC50 was 9.3 µM (cell growth or viability, MTT; 72 h).
With `C[C@@H]1C[C@@H](c2ccc(Br)cc2)c2c(cc3ccccn23)C(=O)O1` (racemic) the IC50 was 22 µM (cell growth or viability, resazurin; 72 h).
`COc1ccc(Br)cc1/C=C/C(=O)c1ccc(NC(C)=O)cc1` gave an IC50 of 9.5 µM (cell growth or viability, MTT; 72 h).
The IC50 of `COc1cc(Nc2nccc(-c3cnn4nc(OC)ccc34)n2)cc(C(F)(F)F)c1` is reported as 1.8 µM (cell growth or viability, ATP luminescence).
`O=C(c1cc(Cc2n[nH]c(=O)c3ccccc23)ccc1F)N1CCN(C(=O)C2CC2)CC1` has an IC50 of 246 µM (cell growth or viability, MTT; 48 h).
`O=C(Nc1nnc(-c2cc3ccccc3[nH]2)s1)c1cc2c([nH]c3ccccc32)c(-c2ccc(Cl)cc2)n1` has an IC50 of 4.45 µM (cell growth or viability, MTT; 72 h).
For `C[C@H]1[C@@H](O)O[C@@H]2O[C@@]3(C)CC[C@H]4[C@H](C)CC[C@@H]1[C@@]24OO3`, the IC50 was greater than 50 µM (cell growth or viability, CCK-8; 48 h).
`[Na+].[Na+].[Na+].[O]=[V]([O-])([O-])[O-]` gave an IC50 of 5.6 µM (cell migration, inhibitor).
The IC50 of `Oc1ccccc1-c1nc2ccccc2[nH]1` is reported as 35.9 µM (cell growth or viability, MTT; 48 h).
`CC(C)=CCc1c(O)c(CC=C(C)C)c2oc3c(O)ccc(O)c3c(=O)c2c1O` has an IC50 of 17.1 µM (cell growth or viability; 48 h).
`COc1ccc(/C=C/C(=O)c2cc(Br)ccc(=O)c2O)cc1` has an IC50 of 26.1 µM (cell growth or viability, MTT; 72 h).
The IC50 of `Oc1ccccc1-c1ccc2ncnc(Nc3cccc(C(F)(F)F)c3)c2c1` is reported as 8.58 µM (cell growth or viability, MTT; 24 h).
The IC50 of `Cc1cc(NS(=O)(=O)c2ccc(NC(=O)COc3ccc(C(C)(C)c4ccccc4)cc3)cc2)nc(C)n1` is reported as 38.9 µM (cell growth or viability, MTT; 72 h).
With `Oc1ccc(-c2ccc3ncnc(Nc4cccc(C(F)(F)F)c4)c3c2)cc1` the IC50 was 3.96 µM (cell growth or viability, MTT; 24 h).
`COC1=C2C[C@@H](C)C[C@H](OC)[C@H](O)[C@@H](C)/C=C(\C)[C@H](OC(N)=O)[C@@H](OC)/C=C\C=C(/C)C(=O)NC(=CC1=O)C2=O` has an IC50 of 0.065 µM (cell growth or viability, MTT).
For `CC(=O)OC[C@H]1O[C@@H]([S-])[C@H](OC(C)=O)[C@@H](OC(C)=O)[C@@H]1OC(C)=O.CCP(CC)CC.[Au+]`, the IC50 was 1.58 µM (cell growth or viability, resazurin).
`FC(F)(F)c1cccc(Nc2ncnc3ccc(-c4ccc5c(c4)OCO5)cc23)c1` gave an IC50 of 7.24 µM (cell growth or viability, MTT; 24 h).
With `COc1c(C)c(OC)c2c(c1C)OC(c1ccccc1)CC2=O` (stereo not drawn) the IC50 was greater than 50 µM (cell growth or viability, SRB; 72 h).
The IC50 of `FC(F)(F)c1cccc(Nc2ncnc3ccc(NCc4ccccc4)cc23)c1` is reported as 12.6 µM (cell growth or viability, MTT; 24 h).
`COc1c(C)c(OS(=O)(=O)c2ccc3ccccc3c2)c(C)c(OS(=O)(=O)c2ccc3ccccc3c2)c1C(=O)/C=C/c1ccccc1` has an IC50 of greater than 50 µM (cell growth or viability, SRB; 72 h).
